# Bioassay records from PubChem.
# XBP1 UPR activ = adaptive UPR (XBP1) activation; 330,000 compounds, 0.33% hits; activation, % at 20 µM; CHO-XBP1 luciferase reporter, IRE1-XBP1 UPR activation, luminescence; percent of tunicamycin response, DMSO as zero;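 active = versus positive control, 20 µM dose yields 30% or more activation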;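 also: 100% = tunicamycin at 10 µg/mL and 0% = DMSO only wells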
#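 incubation = overnight seeding at 37 °C, 6 h compound treatment at 37 °C | assay system = CHO-XBP1 cells stably carrying IRE1-XBP1-driven luciferase reporter | input = 1000 cells per well | detection = luciferase luminescence | dosing = single point, 20 µM final compound, 1% DMSO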
# TLR4-MyD88 BLA = inhibitors of human TLR4-MyD88 binding. HeLa CL3-4 TLR4/MyD88 BLA complementation, FRET ratio. 200,000 compounds, 0.18% hits. inhibition, % at 8.4 µM. AID 861; in the data active = inhibition above about 25%;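 also: 0% = vehicle and 100% = reference inhibitor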
# Target sequence (O00206 whole entry, looked up): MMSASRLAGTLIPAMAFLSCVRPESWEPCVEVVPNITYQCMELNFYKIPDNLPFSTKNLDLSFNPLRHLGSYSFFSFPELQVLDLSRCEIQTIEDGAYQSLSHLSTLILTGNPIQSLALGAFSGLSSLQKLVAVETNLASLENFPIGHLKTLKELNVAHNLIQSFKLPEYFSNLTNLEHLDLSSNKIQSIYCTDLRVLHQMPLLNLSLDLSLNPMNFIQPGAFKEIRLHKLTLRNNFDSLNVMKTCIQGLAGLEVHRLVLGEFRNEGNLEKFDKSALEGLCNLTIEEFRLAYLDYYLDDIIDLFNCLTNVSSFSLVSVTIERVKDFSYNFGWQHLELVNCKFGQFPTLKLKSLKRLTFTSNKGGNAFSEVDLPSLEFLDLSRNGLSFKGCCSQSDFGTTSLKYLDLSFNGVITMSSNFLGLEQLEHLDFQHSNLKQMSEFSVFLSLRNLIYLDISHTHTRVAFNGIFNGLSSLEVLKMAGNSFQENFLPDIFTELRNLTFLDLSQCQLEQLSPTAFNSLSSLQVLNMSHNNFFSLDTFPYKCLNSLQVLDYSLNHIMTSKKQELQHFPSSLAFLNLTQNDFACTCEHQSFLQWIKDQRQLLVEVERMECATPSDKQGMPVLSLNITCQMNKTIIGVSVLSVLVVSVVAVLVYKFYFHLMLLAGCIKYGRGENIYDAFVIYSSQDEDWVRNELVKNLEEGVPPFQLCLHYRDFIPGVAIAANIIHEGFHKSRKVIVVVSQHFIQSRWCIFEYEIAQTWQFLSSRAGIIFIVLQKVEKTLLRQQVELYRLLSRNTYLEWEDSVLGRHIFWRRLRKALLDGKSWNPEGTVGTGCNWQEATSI
# Target sequence (Q99836 whole entry, looked up): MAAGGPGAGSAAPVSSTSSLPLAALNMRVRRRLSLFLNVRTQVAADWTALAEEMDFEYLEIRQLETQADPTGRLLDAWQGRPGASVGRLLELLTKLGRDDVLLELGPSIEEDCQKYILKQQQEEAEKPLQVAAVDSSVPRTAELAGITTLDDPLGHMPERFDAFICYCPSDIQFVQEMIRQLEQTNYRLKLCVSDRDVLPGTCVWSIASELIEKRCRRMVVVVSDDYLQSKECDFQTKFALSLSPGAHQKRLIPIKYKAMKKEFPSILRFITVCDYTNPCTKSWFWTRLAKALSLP
# NOD2 RIPK2 PPI = NOD2-RIPK2 protein interaction inhibition; O43353; inhibition, % at 4.98 µM; 360,000 compounds, 0.38% hits; CHO BLA complementation NOD2-RIPK2, CCF4 ratio; in the data active = inhibition above about 21%;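 also: 0% = vehicle only and 100% = reference blocker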
# CHOP inhibitor = blocks CHOP induction under ER stress. CHO-K1 CHOP-promoter luciferase, tunicamycin-induced, 15-18 h. 220,000 compounds, 3.8% hits. inhibition, % at 10 µM;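 active = compounds that reduced the stress-induced luciferase reporter signal by more than about 70% of percent inhibition, limit read from the data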;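 also: 0% = tunicamycin plus vehicle and 100% = wells without tunicamycin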
# UPR CHOP act = apoptotic UPR (CHOP) activation. CHO-CHOP luciferase reporter, luminescence; percent of tunicamycin response over DMSO baseline. activation, % at 10 µM. 330,000 compounds, 0.34% hits;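 active = at 10 µM dose, activation of 40% or more, normalized to positive control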;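 also: 100% = tunicamycin at 10 µg/mL and 0% = DMSO alone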
#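 Test system: CHO-CHOP cells, stable luciferase reporter of PERK-eIF2a-CHOP signalling | Quantity: 500 CHO-CHOP cells per well | Buffer or medium: F12 plus 10% serum | Compound dosing: 10 µM single point, 0.5% DMSO | Schedule: 6 h compound treatment, 37 °C | Signal: Luciferase luminescence | Control set: Tunicamycin high control, DMSO low control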
# TLR9-MyD88 inh = TLR9-MyD88 interaction inhibition. CHO BLA complementation TLR9-MyD88, CCF4 FRET ratio. inhibition, % at 4.98 µM. 340,000 compounds, 0.21% hits. AID 504734;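 active = inhibition above the mean over all tested compounds plus 3 SD, cut at about 21% in these data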;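 also: 0% = DMSO only wells and 100% = clavulanate BLA inhibitor control wells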
# * = called active by the depositor; x = no result shown. This is one part of a sample in which hits are shown more often than they occur.
SMILES,XBP1 UPR activ,TLR4-MyD88 BLA,NOD2 RIPK2 PPI,CHOP inhibitor,UPR CHOP act,TLR9-MyD88 inh
COC(=O)c1sc(-c2ccccc2)cc1NC(=O)c1ccc(OC)cc1,6,-4,-5,46,0,-2
CN(C)CCCNC(=O)/C(=C\c1ccc(-c2ccc(Br)cc2)o1)NC(=O)c1ccccc1,0,2,10,81*,2,4
Cc1cccc(NC(=O)c2cc([N+](=O)[O-])ccc2Cl)c1O,x,-10,-1,-16,x,3
COc1cccc(C(=O)Nc2nc(-c3ccc(S(=O)(=O)N4CCOCC4)cc3)cs2)c1,-4,10,-2,84*,2,-6
O=C1NCC(=O)N2C(c3ccccc3)c3[nH]c4ccccc4c3C[C@@H]12 (stereo not given in full),-6,x,-20,x,1,-5
NC(=O)c1ccc(N2CCN(c3ncc(C(F)(F)F)cc3Cl)CC2)cc1,0,x,-5,10,0,-1
Cc1cccc(Sc2nc(-c3ccccc3)ncc2C(=O)O)c1,-3,-7,4,1,0,-1
COc1ccc(-c2nc3c(c(=O)[nH]c(=O)n3Cc3ccccc3)n2Cc2ccccc2)cc1,6,9,-8,76*,7,2
COc1ccc(C(=O)N2CCN(c3ccc([N+](=O)[O-])c(NCCc4ccc(OC)c(OC)c4)c3)CC2)cc1,2,-9,-9,81*,5,2
CSc1nc(C)cc(SCC(=O)Nc2ccc(Cl)cc2Cl)n1,-2,-6,-12,87*,2,1
COc1ccc(CC(=O)N/N=C/c2sccc2C)cc1,-1,x,-3,x,0,1
CC(=O)Nc1ccc(NC(=O)CCn2c(=S)oc3ccccc32)cc1,2,-18,-8,13,0,-9
Cc1ccc(-c2cc(C(F)F)nc(NCc3cccnc3)n2)cc1,-1,-12,4,76*,3,0
COc1cccc(/C=N/N2CCN(c3ccccc3OC)CC2)c1,3,0,10,76*,1,-3
CC(C)COc1nc2ccccc2c(=O)n1OCC(=O)O,-1,4,3,15,1,-4
Cc1nc2ccc(Cl)cn2c1[N+](=O)[O-],x,x,-8,x,x,-9
CCOC(=O)NC(=O)/C(N=Nc1cc(C)cc(C)c1)=C(\C)O,-1,-10,5,23,1,-3
CCOc1cccc(-c2cc(-c3n[nH]c(=S)n3CC)c3ccccc3n2)c1,4,5,14,87*,2,8
CC(=O)Nc1cccc(-c2ccnc3c2CC(C)(C(=O)NCCc2ccccc2)O3)c1 (stereo not given),x,x,-6,x,x,x
O=C(OCc1cn([C@@H]2C[C@H](c3ccccc3)N(C(=O)c3cccs3)C[C@H]2O)nn1)c1ccccc1,x,x,2,x,x,-4
CCOc1ccc2nc(NC3=NC(C)(C)C=C(C)N3)nc(C)c2c1,1,-1,-2,4,-2,-9
COc1ccc(CCNc2oc(COc3ccccc3F)nc2C#N)cc1,1,-8,-1,87*,0,-2
Fc1ccc(CCNC(=S)Nc2ccc(F)c(Cl)c2)cc1,-2,-4,0,90*,-1,14
COc1cccc(/C=N/Nc2nc(Nc3ccc([N+](=O)[O-])cc3)nc(N3CCCC3)n2)c1O,8,-8,-14,89*,7,x
CCOC(=O)CSc1nnnn1-c1cc(OC)c(Cl)cc1OC,-1,4,-9,32,-2,-8
SMILES,XBP1 UPR activ,TLR4-MyD88 BLA,NOD2 RIPK2 PPI,CHOP inhibitor,UPR CHOP act,TLR9-MyD88 inh
CC1Cc2ccccc2N1C(=O)Cc1cccs1 (stereo not given),1,7,5,71*,0,1
CCOC(=O)C1=C(N)c2ccccc2CC1C1CCCC1 (stereo not given),2,x,-2,91*,-2,-3
c1coc(-c2cc3nc(NC4CCCCC4)ccn3n2)c1,x,x,-6,x,x,x
Cn1nc(-c2ccccn2)nc2c(=O)n(C)c(=O)nc1-2,-7,x,-16,107*,-5,-3
CSCCC(C(=O)NCc1ccccc1)n1c(Cc2cc(F)cc(F)c2)nc2ccccc21 (stereo not given),x,x,-8,x,x,x
Cc1cccc(OCC(=O)Nc2cccc3nsnc23)c1,-3,1,2,44,2,7
C/C(=N\NC(=O)COc1ccc(C(C)(C)C)cc1)c1ccccc1,-4,6,1,81*,1,-5
O=C(CCS(=O)(=O)c1cccc2nonc12)N1CC(=O)N(CCc2ccccc2)C(=O)C1,0,11,-10,73*,2,-9
CCCN(CCC)S(=O)(=O)c1ccc(C(=O)Nc2nc3c(s2)CCc2ccccc2-3)cc1,14,18,-1,78*,16,-9
O=c1oc2cc(Br)ccc2n1CSC1=NCCS1,2,3,-6,71*,5,-2
O=C(NCc1ccccc1)c1cc(C2CCCCN2C(=O)c2ccccc2)on1 (stereo not given),x,x,5,x,x,x
COc1ccc(-c2csc(NC(=O)c3ccccc3NS(=O)(=O)c3ccc(F)c(F)c3)n2)cc1,3,3,7,79*,6,4
Cc1ccc(SCC2(O)CCN(C(=O)c3ccc(Cl)cc3)CC2)cc1,-3,1,1,82*,-1,13
CC1(C)O[C@@H](CC(=O)O)[C@]23CO[C@H](C(=O)[C@]4(C)C2CC[C@@]2(C)[C@H](c5ccoc5)OC(=O)C5O[C@]524)[C@@H]13 (stereo not given in full),-4,x,-1,x,-1,1
Cc1oc2c(O)c(O)ccc2c(=O)c1-c1ccccc1,-3,x,0,25,-1,-4
C=CCc1ccccc1OCC(O)CN1CCN(c2ccc(C)cc2)CC1 (stereo not given),-3,16,-6,79*,2,-1
CN(C)c1ccc(/C=C2\C(=N)N3N=C(CC(=O)N4CCCCC4)SC3=NC2=O)cc1,-1,x,4,x,0,14
O=C/C(=C\Nc1ccc(Br)cc1)c1nc2ccccc2o1,1,-7,1,74*,2,3
Cc1cccnc1CNC(=O)C1(C)CCCN1CC(C)C (stereo not given),x,x,-1,x,x,x
CCc1nc2c(OCC(=O)c3ccc(Cl)cc3Cl)cccn2c1N(C)C(=O)c1cccs1,x,x,-11,x,x,x
CCOc1ccc(-c2nc(C#N)c(NCc3ccc4c(c3)OCO4)o2)cc1,5,0,-16,78*,2,-4
O=C(OCc1csc(Nc2ccccc2)n1)c1ccc(Cl)cc1,-2,0,2,74*,-1,2
Cc1[nH]c2ccccc2c1C(=O)NS(=O)(=O)Nc1ccc(Cl)cc1,-1,-20,-4,31,1,6
